The target in assay [1] is T1, Glucosyltransferase-SI (Streptococcus mutans serotype c (strain ATCC 700610 / UA159)) (UniProt P13470).
T1 sequence (whole entry): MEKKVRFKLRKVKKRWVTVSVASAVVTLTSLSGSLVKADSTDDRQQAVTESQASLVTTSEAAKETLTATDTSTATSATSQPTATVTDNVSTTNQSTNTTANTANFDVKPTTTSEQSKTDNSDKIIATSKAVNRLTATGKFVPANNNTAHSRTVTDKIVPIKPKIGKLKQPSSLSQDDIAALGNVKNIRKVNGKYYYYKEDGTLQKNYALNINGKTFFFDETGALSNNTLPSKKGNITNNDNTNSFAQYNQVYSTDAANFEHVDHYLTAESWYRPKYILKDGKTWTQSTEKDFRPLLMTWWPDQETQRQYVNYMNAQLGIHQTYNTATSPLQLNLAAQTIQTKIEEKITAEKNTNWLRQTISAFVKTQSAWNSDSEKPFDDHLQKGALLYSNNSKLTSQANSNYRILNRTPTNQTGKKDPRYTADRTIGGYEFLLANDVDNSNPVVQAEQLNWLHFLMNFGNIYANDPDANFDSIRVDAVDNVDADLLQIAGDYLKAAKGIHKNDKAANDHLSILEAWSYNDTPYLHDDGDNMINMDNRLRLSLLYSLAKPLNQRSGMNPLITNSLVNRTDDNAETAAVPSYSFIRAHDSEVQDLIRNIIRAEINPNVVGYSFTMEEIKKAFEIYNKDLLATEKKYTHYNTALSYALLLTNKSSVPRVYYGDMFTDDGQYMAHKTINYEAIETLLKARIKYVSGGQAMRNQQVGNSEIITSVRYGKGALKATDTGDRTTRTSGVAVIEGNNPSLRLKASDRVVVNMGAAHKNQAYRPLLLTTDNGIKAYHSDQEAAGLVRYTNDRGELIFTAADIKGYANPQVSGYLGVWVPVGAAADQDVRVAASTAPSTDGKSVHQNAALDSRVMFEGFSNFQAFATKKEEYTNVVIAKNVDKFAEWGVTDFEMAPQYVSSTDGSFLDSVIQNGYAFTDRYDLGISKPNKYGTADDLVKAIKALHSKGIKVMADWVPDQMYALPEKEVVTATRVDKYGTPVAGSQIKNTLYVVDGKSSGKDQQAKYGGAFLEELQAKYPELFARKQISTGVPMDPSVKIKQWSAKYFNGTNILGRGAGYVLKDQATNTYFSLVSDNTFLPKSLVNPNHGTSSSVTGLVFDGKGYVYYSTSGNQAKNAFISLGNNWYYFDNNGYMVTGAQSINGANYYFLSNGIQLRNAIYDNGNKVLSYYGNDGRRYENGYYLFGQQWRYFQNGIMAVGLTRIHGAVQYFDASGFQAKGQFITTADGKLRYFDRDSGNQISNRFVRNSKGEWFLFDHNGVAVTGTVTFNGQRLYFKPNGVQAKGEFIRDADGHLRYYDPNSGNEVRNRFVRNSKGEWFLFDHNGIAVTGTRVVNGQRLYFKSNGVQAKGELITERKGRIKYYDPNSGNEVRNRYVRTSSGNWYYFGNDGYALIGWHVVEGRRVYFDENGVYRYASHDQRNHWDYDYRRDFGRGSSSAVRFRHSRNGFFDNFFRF
Nature of the assay: Inhibition of Wild-type Streptococcus mutans UA159 glucosyltransferase C at 50 uM by coomassie blue staining based SDS-PAGE method. In short, it runs like this: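 Compound (50 µM) added to overnight S. mutans UA159 wild-type cultures; Gtfs collected and concentrated from supernatants, run on SDS-PAGE in duplicate; one gel Coomassie blue stained for protein levels.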

The subject of a further assay is Streptococcus mutans. In words: Selectivity index, ratio of growth inhibition IC50 for Streptococcus mutans UA159 to biofilm inhibition IC50 for Streptococcus mutans UA159.

The source made the active and inactive calls. The calls are words filed in the database; no cut-off is given here.

Here are results for 5 compounds from ChEMBL document CHEMBL3822431, “Hydroxychalcone inhibitors of Streptococcus mutans glucosyl transferases and biofilms as potential anticaries agents” (Bioorg Med Chem Lett, 2016).

`O=C(/C=C\c1ccc(O)cc1O)c1ccc(O)cc1`: in assay [1], the inhibition entry is “Active”. Also, the “Ratio IC50” value with Streptococcus mutans came out at 10.1. In the same order, the values of `O=C(/C=C\c1ccc(O)cc1O)c1cccc(O)c1` are “Active” and 10.6. Consider `O=C(/C=C/c1cc(O)c(O)cc1O)c1ccccc1O` (stereo in doubt; 18c), for which the inhibition entry in assay [1] is “Active”. With `O=C(/C=C/c1ccc(O)cc1O)c1ccc(O)cc1`, in assay [1], the inhibition result was “Active”. For the same compound, the “Ratio IC50” value with Streptococcus mutans is 6.6. With `O=C(/C=C/c1ccc(O)cc1O)c1cccc(O)c1` (stereo in doubt; 9a), in assay [1], the inhibition result was “Active”.
